Test results: ChEMBL document CHEMBL5380855, “Acetyl-Click Screening Platform Identifies Small-Molecule Inhibitors of Histone Acetyltransferase 1 (HAT1)” (J Med Chem, 2023)
Active and inactive are the calls of the source. The calls are words filed in the database; no cut-off is given here.

What was measured:
[1] = target: T1, HAT1/Rbap46 (Homo sapiens) (UniProt Q16576+O14929); test: Inhibition of C-terminal FLAG tagged full length human HAT1/Rbap46 transfected in HEK293F cells using histone H4 peptide as substrate and 4-pentynoyl-CoA as cofactor at 100 uM preincubated for 10 mins followed by 4-pentynoyl-CoA addition and measured after 1 hr by amplex red dye based fluorescence analysis relative to control; type: cell-based; conditions: time 70.0 min
T1 sequence (O14929 2-419 partner limits assumed): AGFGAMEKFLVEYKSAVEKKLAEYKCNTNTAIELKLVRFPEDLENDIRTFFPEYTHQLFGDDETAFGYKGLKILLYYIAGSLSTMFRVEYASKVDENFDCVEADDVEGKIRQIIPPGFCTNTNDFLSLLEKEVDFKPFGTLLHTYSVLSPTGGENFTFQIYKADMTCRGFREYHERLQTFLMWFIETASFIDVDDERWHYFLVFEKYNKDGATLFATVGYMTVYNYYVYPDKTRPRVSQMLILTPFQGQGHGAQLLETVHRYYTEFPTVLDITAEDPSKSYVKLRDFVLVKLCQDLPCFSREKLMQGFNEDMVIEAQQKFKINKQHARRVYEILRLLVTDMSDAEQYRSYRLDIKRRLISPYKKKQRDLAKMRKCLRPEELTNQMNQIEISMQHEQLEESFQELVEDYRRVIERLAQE
T1 sequence (Q16576 2-425 limits assumed): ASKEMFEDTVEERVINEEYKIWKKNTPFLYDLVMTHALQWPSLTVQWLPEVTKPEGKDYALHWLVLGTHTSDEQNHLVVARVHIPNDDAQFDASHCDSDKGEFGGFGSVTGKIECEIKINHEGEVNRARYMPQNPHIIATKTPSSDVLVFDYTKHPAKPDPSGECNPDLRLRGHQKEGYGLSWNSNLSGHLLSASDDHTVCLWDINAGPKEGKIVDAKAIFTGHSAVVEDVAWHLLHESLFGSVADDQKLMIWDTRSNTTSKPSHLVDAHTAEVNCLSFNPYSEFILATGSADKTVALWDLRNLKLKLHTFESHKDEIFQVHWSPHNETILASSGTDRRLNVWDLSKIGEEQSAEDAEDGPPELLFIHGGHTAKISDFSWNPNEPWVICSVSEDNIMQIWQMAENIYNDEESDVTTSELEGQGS

[2] = target: T1, HAT1/Rbap46 (Homo sapiens); test: Inhibition of C-terminal FLAG tagged full length human HAT1/Rbap46 transfected in HEK293F cells using histone H4 peptide as substrate and 4-pentynoyl-CoA as cofactor at 10 uM preincubated for 10 mins followed by 4-pentynoyl-CoA addition and measured after 1 to 4 hrs by amplex red dye based fluorescence analysis; type: cell-based; conditions: time 70-250 min
[3] = Terminal elimination half life in CD1 mouse at 100 mg/kg, ip measured after 15 to 4320 mins by LC-MS/MS analysis; type: ADME, organism-based; conditions: in vivo, time 15-4320 min, read-out: LambdaZ
How it was run: (§1)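 Mice received one intraperitoneal injection at 100 mg/kg. Plasma concentrations of the drug were followed over time, out to 72 h, and PK parameters were derived from the plasma concentration–time profile.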

[4] = AUClast in CD1 mouse at 100 mg/kg, ip measured after 15 to 4320 mins by LC-MS/MS analysis; type: ADME, organism-based; parameters: time lower 15 min, dose 100 mg/kg, time upper 4320 min, route ip; conditions: in vivo; how it was run: as §1
[5] = system: A549; test: Antitumor activity against human A549 cells xenografted in NSG mouse assessed as reduction in tumor growth at 50 to 100 mg/kg, ip administered once for every 3 days starting from day 13 post tumor implantation by digital caliper method; type: functional, organism-based; conditions: dose 50-100 mg/kg
How it was run: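 A549 cells were implanted in both flanks of NSG mice and tumours were allowed to establish for 13 days. Vehicle or drug (50 or 100 mg/kg) was then injected i.p. once every third day.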

[6] = target: Histone acetyltransferase KAT5 (Homo sapiens, UniProt Q92993); test: Inhibition of human KAT5 incubated for 20 mins followed by 3H-Acetyl CoA addition and measured after 30 mins
[7] = Cmax in CD1 mouse at 100 mg/kg, ip measured after 72 hrs by LC-MS/MS analysis; type: ADME, organism-based; parameters: time 72 hrs, dose 100 mg/kg, route ip; conditions: in vivo; how it was run: as §1
[8] = target: Histone acetyltransferase KAT2B (Homo sapiens) (UniProt Q92831); test: Inhibition of human pCAF at 100 uM incubated for 20 mins followed by 3H-Acetyl CoA addition and measured after 30 mins; conditions: time 50.0 min
[9] = Observed apparent volume of distribution during terminal phase in CD1 mouse at 100 mg/kg, ip measured after 15 to 4320 mins by LC-MS/MS analysis; type: ADME, organism-based; conditions: in vivo, time 15-4320 min, read-out: Vz/F; how it was run: as §1
[10] = Tmax in CD1 mouse at 100 mg/kg, ip measured after 15 to 4320 mins by LC-MS/MS analysis; type: ADME, organism-based; conditions: in vivo, time 15-4320 min; how it was run: as §1
[11] = system: HCC1806; test: Cytotoxicity against human HCC1806 cells assessed as inhibition of cell growth by resazurin dye based fluorescence analysis; type: functional
How it was run: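 HCC1806 cells were treated across a range of doses. Growth was read by resazurin reduction to resorufin, with fluorescence at 590 nm.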

[12] = Cmax in CD1 mouse at 100 mg/kg, ip measured after 1 hr by LC-MS/MS analysis; type: ADME, organism-based; parameters: dose 100 mg/kg, time 1 hrs, route ip; conditions: in vivo; how it was run: as §1
[13] = Toxicity in mouse assessed as signs of distress at 500 mg/kg, ip administered as single dose; type: organism-based; conditions: in vivo
[14] = Toxicity in mouse assessed as drug tolerance up to 250 mg/kg, ip administered as single dose; type: organism-based; conditions: in vivo
[15] = species on record: Homo sapiens; test: Inhibition of FAD-dependent oxidase (unknown origin)
[16] = system: Mus musculus; test: In vivo inhibition of HAT-1 in NSG mouse xenografted with human A549 cells assessed as reduction in Histone H4 lysine 12 acetylation in tumor administered as single ip injection and measured after 24 hrs by immunofluorescence analysis; type: functional, organism-based; conditions: dose 25-100 mg/kg
How it was run: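 A549 tumours were established in NSG mice and given one i.p. dose of vehicle or drug. Tumours were harvested 24 h later and sections immunostained for H4K12Ac. Median nuclear fluorescence was taken from all nuclei in 2 images per group; one-way ANOVA.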

[17] = target: Histone acetyltransferase KAT6B (Homo sapiens, UniProt Q8WYB5); test: Inhibition of human MYST4 incubated for 20 mins followed by 3H-Acetyl CoA addition and measured after 30 mins
Chain of Histone acetyltransferase KAT6B (Q8WYB5 whole entry): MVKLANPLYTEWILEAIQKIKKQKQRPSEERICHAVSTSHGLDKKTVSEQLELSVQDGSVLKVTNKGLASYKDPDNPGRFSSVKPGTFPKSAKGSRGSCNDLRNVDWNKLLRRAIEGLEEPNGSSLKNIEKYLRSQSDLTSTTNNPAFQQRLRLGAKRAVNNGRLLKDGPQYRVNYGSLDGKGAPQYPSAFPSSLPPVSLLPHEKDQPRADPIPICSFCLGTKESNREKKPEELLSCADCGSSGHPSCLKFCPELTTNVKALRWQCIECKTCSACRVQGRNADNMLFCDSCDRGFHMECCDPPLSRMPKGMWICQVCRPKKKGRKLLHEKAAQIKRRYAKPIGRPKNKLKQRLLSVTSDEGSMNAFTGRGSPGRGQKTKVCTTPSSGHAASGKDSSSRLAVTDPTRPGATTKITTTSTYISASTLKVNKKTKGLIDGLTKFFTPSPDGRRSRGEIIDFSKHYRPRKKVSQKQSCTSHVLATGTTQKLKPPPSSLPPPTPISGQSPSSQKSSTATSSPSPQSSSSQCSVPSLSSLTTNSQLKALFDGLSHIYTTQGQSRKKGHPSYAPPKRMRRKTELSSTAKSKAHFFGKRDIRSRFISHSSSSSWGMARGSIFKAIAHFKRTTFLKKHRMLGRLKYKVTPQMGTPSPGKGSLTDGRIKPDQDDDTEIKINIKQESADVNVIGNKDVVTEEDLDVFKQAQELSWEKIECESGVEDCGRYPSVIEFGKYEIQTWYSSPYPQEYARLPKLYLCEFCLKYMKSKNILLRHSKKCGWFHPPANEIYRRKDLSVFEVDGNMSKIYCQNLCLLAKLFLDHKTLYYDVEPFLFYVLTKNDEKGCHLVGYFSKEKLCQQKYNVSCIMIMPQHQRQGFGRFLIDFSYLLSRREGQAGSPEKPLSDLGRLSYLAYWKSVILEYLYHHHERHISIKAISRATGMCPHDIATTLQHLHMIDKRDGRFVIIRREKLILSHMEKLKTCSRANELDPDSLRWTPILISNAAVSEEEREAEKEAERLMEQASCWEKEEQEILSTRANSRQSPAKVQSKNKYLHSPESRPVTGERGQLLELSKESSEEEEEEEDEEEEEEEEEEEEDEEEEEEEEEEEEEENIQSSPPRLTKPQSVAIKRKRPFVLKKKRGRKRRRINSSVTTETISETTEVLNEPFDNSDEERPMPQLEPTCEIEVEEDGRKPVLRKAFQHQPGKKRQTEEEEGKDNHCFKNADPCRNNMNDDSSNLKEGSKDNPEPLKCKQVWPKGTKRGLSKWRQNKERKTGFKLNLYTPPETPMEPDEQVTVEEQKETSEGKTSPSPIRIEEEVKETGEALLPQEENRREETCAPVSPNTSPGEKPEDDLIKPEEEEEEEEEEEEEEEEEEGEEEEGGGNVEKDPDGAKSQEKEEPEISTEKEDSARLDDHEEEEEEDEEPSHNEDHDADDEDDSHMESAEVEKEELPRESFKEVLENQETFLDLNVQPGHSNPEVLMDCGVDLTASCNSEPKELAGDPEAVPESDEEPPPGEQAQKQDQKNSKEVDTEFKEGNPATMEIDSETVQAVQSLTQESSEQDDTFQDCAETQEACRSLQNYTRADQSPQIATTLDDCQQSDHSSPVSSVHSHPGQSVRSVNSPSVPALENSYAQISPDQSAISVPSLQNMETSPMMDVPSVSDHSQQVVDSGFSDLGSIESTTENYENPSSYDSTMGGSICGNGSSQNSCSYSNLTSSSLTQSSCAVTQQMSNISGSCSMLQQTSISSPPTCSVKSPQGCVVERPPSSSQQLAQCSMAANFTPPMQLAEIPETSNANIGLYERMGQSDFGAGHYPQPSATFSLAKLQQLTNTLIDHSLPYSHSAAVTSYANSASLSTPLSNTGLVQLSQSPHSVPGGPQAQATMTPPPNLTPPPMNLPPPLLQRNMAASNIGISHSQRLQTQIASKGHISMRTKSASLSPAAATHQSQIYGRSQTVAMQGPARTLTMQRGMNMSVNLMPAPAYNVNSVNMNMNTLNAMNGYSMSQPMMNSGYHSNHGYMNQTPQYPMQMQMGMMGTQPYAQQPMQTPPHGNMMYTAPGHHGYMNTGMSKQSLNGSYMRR

[18] = target: Histone acetyltransferase KAT2A (Homo sapiens) (UniProt Q92830); test: Inhibition of human GCN5 at 100 uM incubated for 20 mins followed by 3H-Acetyl CoA addition and measured after 30 mins; conditions: time 50.0 min
Chain of Histone acetyltransferase KAT2A (Homo sapiens) (Q92830 2-837 limits assumed): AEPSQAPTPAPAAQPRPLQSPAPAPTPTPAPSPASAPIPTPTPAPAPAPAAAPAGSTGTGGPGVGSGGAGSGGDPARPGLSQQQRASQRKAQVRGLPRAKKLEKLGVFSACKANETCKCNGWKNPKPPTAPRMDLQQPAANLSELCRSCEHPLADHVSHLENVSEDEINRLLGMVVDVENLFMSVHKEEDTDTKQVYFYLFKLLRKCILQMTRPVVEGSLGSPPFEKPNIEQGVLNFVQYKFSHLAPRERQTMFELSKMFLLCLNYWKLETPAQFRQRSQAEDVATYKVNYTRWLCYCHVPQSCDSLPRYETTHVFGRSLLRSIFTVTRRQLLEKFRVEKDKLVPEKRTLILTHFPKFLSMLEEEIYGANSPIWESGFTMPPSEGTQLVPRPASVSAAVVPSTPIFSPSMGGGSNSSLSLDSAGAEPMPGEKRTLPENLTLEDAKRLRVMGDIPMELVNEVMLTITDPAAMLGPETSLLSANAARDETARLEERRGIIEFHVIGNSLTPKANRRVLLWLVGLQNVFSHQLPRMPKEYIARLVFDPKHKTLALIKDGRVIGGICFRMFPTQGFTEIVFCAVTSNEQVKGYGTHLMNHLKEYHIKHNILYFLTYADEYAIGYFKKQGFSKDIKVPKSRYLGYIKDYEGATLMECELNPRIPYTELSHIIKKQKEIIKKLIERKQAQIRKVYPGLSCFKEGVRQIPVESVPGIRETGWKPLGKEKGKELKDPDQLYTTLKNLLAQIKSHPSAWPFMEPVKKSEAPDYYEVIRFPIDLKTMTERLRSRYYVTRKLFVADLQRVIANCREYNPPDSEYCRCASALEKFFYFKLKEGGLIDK

[19] = Observed clearance in CD1 mouse at 100 mg/kg, ip measured after 15 to 4320 mins by LC-MS/MS analysis; type: ADME, organism-based; conditions: in vivo, time 15-4320 min; how it was run: as §1
[20] = target: T1, HAT1/Rbap46 (Homo sapiens); test: Inhibition of C-terminal FLAG tagged full length human HAT1/Rbap46 transfected in HEK293F cells using histone H4 peptide as substrate and 4-pentynoyl-CoA as cofactor preincubated for 10 mins followed by 4-pentynoyl-CoA addition and measured after 1 hr by amplex red dye based fluorescence analysis relative to control; type: cell-based; parameters: concentration or dose not given beside the values; conditions: time 70.0 min
[21] = target: T1, HAT1/Rbap46 (Homo sapiens); test: Inhibition of C-terminal FLAG tagged full length human HAT1/Rbap46 transfected in HEK293F cells using histone H4 peptide as substrate and 4-pentynoyl-CoA as cofactor at 1 to 100 uM preincubated for 10 mins followed by 4-pentynoyl-CoA addition and measured after 1 hr by amplex red dye based fluorescence analysis relative to control; type: cell-based; conditions: dose 1-100 µM, time 70.0 min
[22] = system: HCC1806; test: Cytotoxicity against human HCC1806 cells assessed as inhibition of cell growth incubated for 48 hrs by celltiter blue analysis; type: functional, cell-based
[23] = target: HAT1/Rbap46 (Homo sapiens, UniProt O14929+Q16576); test: Inhibition of C-terminal FLAG tagged full length human HAT1/Rbap46 transfected in HEK293F cells using histone H4 peptide as substrate and 4-pentynoyl-CoA as cofactor preincubated for 10 mins followed by 4-pentynoyl-CoA addition and measured after 1 hr by amplex red dye based fluorescence analysis; type: cell-based
Chain of HAT1/Rbap46 (Q16576 whole entry): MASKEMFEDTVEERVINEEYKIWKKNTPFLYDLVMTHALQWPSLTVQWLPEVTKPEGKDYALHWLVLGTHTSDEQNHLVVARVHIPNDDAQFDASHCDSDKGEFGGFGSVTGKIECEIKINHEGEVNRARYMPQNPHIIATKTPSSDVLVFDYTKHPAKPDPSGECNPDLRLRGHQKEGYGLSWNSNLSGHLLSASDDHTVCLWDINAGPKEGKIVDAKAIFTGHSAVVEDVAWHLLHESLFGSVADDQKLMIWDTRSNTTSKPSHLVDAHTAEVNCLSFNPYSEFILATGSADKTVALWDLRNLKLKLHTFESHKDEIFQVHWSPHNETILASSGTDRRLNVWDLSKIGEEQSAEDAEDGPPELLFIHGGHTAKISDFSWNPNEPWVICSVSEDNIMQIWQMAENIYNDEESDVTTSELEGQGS
Chain of HAT1/Rbap46 (O14929 whole entry): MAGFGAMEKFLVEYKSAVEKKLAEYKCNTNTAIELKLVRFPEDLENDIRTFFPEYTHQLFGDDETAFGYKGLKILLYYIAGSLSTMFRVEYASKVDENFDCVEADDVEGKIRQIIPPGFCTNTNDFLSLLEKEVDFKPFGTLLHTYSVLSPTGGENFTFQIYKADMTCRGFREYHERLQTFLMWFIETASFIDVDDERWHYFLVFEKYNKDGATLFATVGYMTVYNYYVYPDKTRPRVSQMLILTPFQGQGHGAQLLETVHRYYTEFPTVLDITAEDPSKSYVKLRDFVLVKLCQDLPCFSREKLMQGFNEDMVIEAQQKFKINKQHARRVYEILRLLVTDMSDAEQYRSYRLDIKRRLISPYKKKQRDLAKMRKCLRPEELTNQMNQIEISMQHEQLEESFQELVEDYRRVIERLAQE

CCc1cc2c(cc1Cl)nc1c(=O)[nH]c(=O)nc-1n2CCOCC(C)(C)C
inhibition [1]: 40%

CCc1cc2c(cc1Cl)nc1c(=O)[nH]c(=O)nc-1n2CCOCC1CCCC1
inhibition [1]: 47%

CCc1cc2c(cc1Cl)nc1c(=O)[nH]c(=O)nc-1n2CCOc1cccc(C(F)(F)F)c1
inhibition [1]: 11%

CC(=O)N[C@@H](CCCCNC(=O)SCCNC(=O)CCNC(=O)[C@H](O)C(C)(C)COP(=O)(O)OP(=O)(O)OC[C@H]1O[C@@H](n2cnc3c(N)ncnc32)[C@H](O)[C@@H]1OP(=O)(O)O)C(N)=O
inhibition [2]: inactive

CCc1cc2c(cc1Cl)nc1c(=O)[nH]c(=O)nc-1n2CCOCC(C)C
half-life [3]: 25.4 h | AUC(0-t) [4]: 641 µM·h | Activity [5]: Active | IC50 [6]: > 100 µM | Cmax [7]: 2.05 µM | inhibition [8]: inactive | Vd/F [9]: 13.6 L/kg | Tmax [10]: 1 h | EC50 [11]: 10.4 µM | Cmax [12]: 70.1 µM | Activity [13]: Toxic | Activity [14]: Non-Toxic | inhibition [15]: inactive | inhibition [16]: Dose-Dependent Effect | IC50 [17]: > 100 µM | inhibition [18]: inactive | CL/F [19]: 6.2 mL/min/kg

COC1=C(N)C(=O)c2nc(-c3nc(C(=O)O)c(C)c(-c4ccc(OC)c(OC)c4O)c3N)ccc2C1=O
inhibition [20]: 66.3%

CCc1cc2c(cc1Cl)nc1c(=O)[nH]c(=O)nc-1n2CCO
inhibition [1]: 54%

CCc1cc2c(cc1Cl)nc1c(=O)[nH]c(=O)nc-1n2CCOc1ccc(F)cc1
inhibition [1]: 1%

CC(=O)Nc1cc2[nH]c3nc(=O)n(Cc4ccccc4)c(=O)c-3nc2cc1C
inhibition [20]: 32%

CCc1cc2c(cc1Cl)nc1c(=O)[nH]c(=O)nc-1n2CCOc1ccc(C)cc1
inhibition [1]: 20%

CCc1cc2c(cc1Cl)nc1c(=O)[nH]c(=O)nc-1n2CC(C)(C)C
inhibition [1]: 62%

Cc1cc2nc3[nH]c(=O)[nH]c(=O)c3nc2cc1C
inhibition [1]: 7% | inhibition [21]: inactive

Cc1cc2nc3c(=O)[nH]c(=O)nc-3n(C[C@H](O)[C@H](O)[C@H](O)CO)c2cc1N(C)C
inhibition [1]: 7% | inhibition [22]: Active

CC(=O)Nc1cc2[nH]c3nc(=O)n(CC4CCCCC4)c(=O)c-3nc2cc1C
inhibition [20]: 25%

CCc1cc2c(cc1Cl)nc1c(=O)[nH]c(=O)nc-1n2CCCOc1ccc(C#N)cc1
inhibition [1]: 25%

CCc1cc2c(cc1Cl)nc1c(=O)[nH]c(=O)nc-1n2CCOCc1ccc(-c2ccccc2)cc1
inhibition [1]: 17%

CCc1cc2c(cc1Cl)nc1c(=O)[nH]c(=O)nc-1n2CCOc1cccc(F)c1
inhibition [1]: 17%

CCc1cc2c(cc1Cl)nc1c(=O)[nH]c(=O)nc-1n2CCOCc1cccc(C(F)(F)F)c1
inhibition [1]: 23%

CCc1cc2c(cc1Cl)nc1c(=O)[nH]c(=O)nc-1n2CCOCc1cccc(F)c1
inhibition [1]: 24%

CCc1cc2c(cc1Cl)nc1c(=O)[nH]c(=O)nc-1n2CCCOc1cccc(C(F)(F)F)c1
inhibition [1]: 19%

CCc1cc2c(cc1Cl)nc1c(=O)[nH]c(=O)nc-1n2CCOCC1CCN(C(=O)OC(C)(C)C)CC1
inhibition [1]: 50%

Cc1cc2cc3c(=O)[nH]c(=O)cc-3n(CC(O)C(O)C(O)CO)c2cc1C (stereo not given)
inhibition [20]: 66.4%

CC(=O)OCCn1c2nc(=O)[nH]c(=O)c-2nc2cc(C)c(C)cc21
inhibition [20]: 51%

CCc1cc2c(cc1Cl)nc1c(=O)[nH]c(=O)nc-1n2C[C@H](O)[C@H](O)[C@H](O)CO
inhibition [1]: 40% | inhibition [20]: 59%

CCc1cc2c(cc1Cl)nc1c(=O)[nH]c(=O)nc-1n2CCOc1ccccn1
inhibition [1]: 55%

O=c1nc2n(CCN(CO)CO)c3cc(Cl)c(Cl)cc3nc-2c(=O)[nH]1
inhibition [1]: 17% | inhibition [20]: 37%

CCc1cc2c(cc1Cl)nc1c(=O)[nH]c(=O)nc-1n2CCOCc1ccc(C#N)cc1
inhibition [1]: 26%

CCc1cc2c(cc1Cl)nc1c(=O)[nH]c(=O)nc-1n2CCOC(C)=O
inhibition [1]: 49%

CCc1cc2c(cc1Cl)nc1c(=O)[nH]c(=O)nc-1n2CCOc1ccc(-c2ccccc2)cc1
inhibition [1]: 13%

CCc1cc2c(cc1Cl)nc1c(=O)[nH]c(=O)nc-1n2CCCOc1ccc(-c2ccccc2)cc1
inhibition [1]: 8%

CCc1cc2c(cc1Cl)nc1c(=O)[nH]c(=O)nc-1n2CCOCC1CCNCC1
inhibition [1]: 60%

CCc1cc2nc3c(=O)[nH]c(=O)nc-3n(C[C@H](O)[C@H](O)[C@H](O)CO)c2cc1Cl
inhibition [1]: 61% | inhibition [20]: 64%

CCCC(=O)OC[C@@H](OC(=O)CCC)[C@@H](OC(=O)CCC)[C@H](Cn1c2nc(=O)[nH]c(=O)c-2nc2cc(C)c(C)cc21)OC(=O)CCC
IC50 [23]: 17 µM

O=C1CN2Cc3c(ccc(Cl)c3Cl)N=C2N1
inhibition [1]: -5%

CCc1cc2c(cc1Cl)nc1c(=O)[nH]c(=O)nc-1n2CCCc1ccc(Br)cc1
inhibition [1]: 9%

Oc1ccccc1C1=NC2c3ccccc3-c3ccccc3C2N1 (stereo not given)
inhibition [20]: 69%

Cc1cc2nc3c(=O)[nH]c(=O)nc-3n(C[C@H](O)[C@H](O)[C@H](O)COP(=O)(O)O)c2cc1C
inhibition [21]: inactive

CCc1cc2c(cc1Cl)nc1c(=O)[nH]c(=O)nc-1n2CCCc1cc(F)cc(F)c1
inhibition [1]: 15%

NC(=S)c1cn([C@@H]2O[C@H](CO)[C@@H](O)[C@H]2O)c2ncnc(N)c12
inhibition [20]: 72.2%

CCc1cc2c(cc1Cl)nc1c(=O)[nH]c(=O)nc-1n2CCOCc1cccc(Br)c1
inhibition [1]: 17%

CCc1cc2c(cc1Cl)nc1c(=O)[nH]c(=O)nc-1n2CCCOc1ccc(C)cc1
inhibition [1]: 12%

O=c1nc2n(CC(O)C(O)C(O)C(O)CO)c3cc(Cl)c(Cl)cc3nc-2c(=O)[nH]1 (stereo not given)
inhibition [1]: 31% | IC50 [23]: 62.6 µM | inhibition [20]: 46%

CCc1cc2c(cc1Cl)nc1c(=O)[nH]c(=O)nc-1n2CCOc1ccc(Br)cc1
inhibition [1]: 8%

O=C(O)Cc1ccc(/N=N/c2c(O)c(C(=O)O)cc3ccccc23)cc1
inhibition [20]: 72.2%

CCc1cc2c(cc1Cl)nc1c(=O)[nH]c(=O)nc-1n2CCOCc1ccccc1
inhibition [1]: 49%

CCc1cc2c(cc1Cl)nc1c(=O)[nH]c(=O)nc-1n2CCOc1cc(F)cc(F)c1
inhibition [1]: -1%

CCC(=O)Nc1cc2[nH]c3nc(=O)n(Cc4ccccc4)c(=O)c-3nc2cc1C
inhibition [20]: 28%
